The source of these data is ChEMBL document CHEMBL1671814, “Discovery of a 3-pyridylacetic acid derivative (TAK-100) as a potent, selective and orally active dipeptidyl peptidase IV (DPP-4) inhibitor” (J Med Chem, 2011).

Each structure is given as a SMILES string. pIC50: −log10 of the molar value. Active and inactive are the calls of the source. The calls are words filed in the database; no cut-off is given here.

One data set addresses Dipeptidyl peptidase 2 (Rattus norvegicus, UniProt Q9EPB1). Put plainly: Inhibition of rat kidney DPP2 after 60 mins. The essentials:
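Rat kidney DPP-2, partially purified, preincubated with compound (DMSO) for 20 min at room temperature in […] buffer pH 5.5. Reaction started with H-Lys-Ala-pNA, added at 1 mmol/L, and run 60 min at 37 °C. A405 read at start and end against substrate-only and no-compound wells. IC50 from concentration-response curves, mean with 95% CI (n = 3).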

A short description of data set [1]: Half life in rat at 1 mg/kg, po. As to conditions: in vivo. Also noted: dose 1 mg/kg, route oral. Format: ADME, organism-based. The essentials: (§1)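 Single doses to rats (n = 3) and dogs (n = 4), intravenous 0.1 mg/kg and oral 1.0 mg/kg. Plasma obtained from serial blood samples and deproteinized with acetonitrile containing an internal standard. Supernatant diluted with 0.01 mol/L ammonium acetate. Drug quantified by LC/MS/MS. Values given as mean ± deviation.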

A short description of data set [2]: Bioavailability in dog at 0.1 mg/kg, iv and 1 mg/kg, po. Format: ADME, organism-based, Canis lupus familiaris. As to conditions: in vivo. Put shortly:
as §1

Data set [3] in a line: Metabolic stability in human liver microsomes assessed as compound remaining at 1 uM after 20 mins relative to basal level. As to conditions: read-out: Stability. Format: ADME, Microsome. The essentials: (§2)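 Rat, dog or human hepatic microsomes ([…] final) mixed on ice with 1 μmol/L compound. Reaction started with NADPH and run 20 min at 37 °C, then stopped with ice-cold acetonitrile. Zero-time controls stopped before compound addition. Supernatant analysed by HPLC-UV. Result given as % remaining.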

The nature of data set [4]: Half life in dog at 1 mg/kg, po. Also noted: dose 1 mg/kg, route oral. Format: ADME, organism-based, Canis lupus familiaris. As to conditions: in vivo. Put shortly:
as §1

Data set [5] is described as follows: Metabolic stability in dog liver microsomes assessed as compound remaining at 1 uM after 20 mins relative to basal level. In kind it is ADME, Canis lupus familiaris, Microsome. As to conditions: read-out: Stability. The essentials:
as §2

The target of another data set is Dipeptidyl peptidase 8 (Homo sapiens, UniProt Q6V1X1). Put plainly: Inhibition of FLAG-tagged human DPP8 expressed in human 293F cells after 90 mins. Format: cell-based.
Data set [6] can be described thus: Bioavailability in rat at 0.1 mg/kg, iv and 1 mg/kg, po. In kind it is ADME, organism-based. As to conditions: in vivo. Put shortly:
as §1

Data set [7] can be described thus: Metabolic stability in rat liver microsomes assessed as compound remaining at 1 uM after 20 mins relative to basal level. In kind it is ADME, Microsome. As to conditions: read-out: Stability. The essentials:
as §2
(Liver microsomes are vesicles of endoplasmic reticulum, rich in cytochrome P450 enzymes.)

A further data set relates to Rattus norvegicus. Put plainly: Antidiabetic activity in po dosed fatty Wistar rat assessed as reduction of blood glucose excursion administered 60 mins before glucose challenge by oral glucose tolerance test. Format: functional, organism-based. Put shortly:
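Female Wistar fatty rats, 13 weeks old, fasted overnight and grouped by plasma glucose and body weight (n = 6). Oral vehicle (0.5% methylcellulose) or 0.03, 0.1, 0.3 and 1 mg/kg as free base of the monohydrate. Oral glucose 1 g/kg given 1 h later. Tail-vein blood taken at 0, 10, 30 and 60 min. Plasma glucose measured enzymatically and insulin by ELISA.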

The species entered for another data set is Canis familiaris. As to conditions: Canis lupus familiaris; Plasma; 0.5 mg/kg.
The nature of data set [8]: Solubility of the compound at pH 6.8 after 2 hrs. In kind it is physicochemical. As to conditions: buffer. Put shortly: (§3)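 Thermodynamic solubility in Japanese Pharmacopoeia 15th ed. first fluid (pH 1.2) or second fluid (pH 6.8), incubated 2 h at 37 °C. Precipitate removed by filtration and filtrate quantified by HPLC.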
Data set [9] is described as follows: Solubility of the compound at pH 1.2 after 2 hrs. In kind it is physicochemical. As to conditions: buffer. Put shortly: as §3
Another data set has as its target Dipeptidyl peptidase 9 (Homo sapiens, UniProt Q86TI2). Put plainly: Inhibition of FLAG-tagged human DPP9 expressed in human 293F cells after 90 mins. In kind it is cell-based.

Chain of Dipeptidyl peptidase 8 (Q6V1X1 whole entry): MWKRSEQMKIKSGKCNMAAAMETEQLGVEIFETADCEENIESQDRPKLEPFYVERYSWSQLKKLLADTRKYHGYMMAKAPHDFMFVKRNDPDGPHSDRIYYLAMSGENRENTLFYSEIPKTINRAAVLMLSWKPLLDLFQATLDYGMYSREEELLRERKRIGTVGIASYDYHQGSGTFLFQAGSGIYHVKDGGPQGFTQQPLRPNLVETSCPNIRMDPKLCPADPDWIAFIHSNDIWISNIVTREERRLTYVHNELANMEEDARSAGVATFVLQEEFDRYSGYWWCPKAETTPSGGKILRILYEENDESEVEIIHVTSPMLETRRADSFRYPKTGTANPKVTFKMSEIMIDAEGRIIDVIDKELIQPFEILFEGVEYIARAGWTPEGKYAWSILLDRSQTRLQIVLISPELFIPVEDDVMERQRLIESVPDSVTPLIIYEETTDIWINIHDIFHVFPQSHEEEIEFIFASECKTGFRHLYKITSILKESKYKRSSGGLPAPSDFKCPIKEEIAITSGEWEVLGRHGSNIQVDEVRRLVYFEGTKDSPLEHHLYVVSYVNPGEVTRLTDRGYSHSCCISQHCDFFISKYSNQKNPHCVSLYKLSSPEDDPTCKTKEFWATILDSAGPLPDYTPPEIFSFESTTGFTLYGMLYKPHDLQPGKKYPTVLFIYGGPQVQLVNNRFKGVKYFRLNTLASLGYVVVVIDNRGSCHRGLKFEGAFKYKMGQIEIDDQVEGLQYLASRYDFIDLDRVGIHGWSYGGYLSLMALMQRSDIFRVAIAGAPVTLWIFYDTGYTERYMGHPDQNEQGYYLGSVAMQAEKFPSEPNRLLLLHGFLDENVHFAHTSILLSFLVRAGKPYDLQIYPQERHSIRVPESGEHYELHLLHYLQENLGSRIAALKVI
Chain of Dipeptidyl peptidase 9 (Q86TI2 whole entry): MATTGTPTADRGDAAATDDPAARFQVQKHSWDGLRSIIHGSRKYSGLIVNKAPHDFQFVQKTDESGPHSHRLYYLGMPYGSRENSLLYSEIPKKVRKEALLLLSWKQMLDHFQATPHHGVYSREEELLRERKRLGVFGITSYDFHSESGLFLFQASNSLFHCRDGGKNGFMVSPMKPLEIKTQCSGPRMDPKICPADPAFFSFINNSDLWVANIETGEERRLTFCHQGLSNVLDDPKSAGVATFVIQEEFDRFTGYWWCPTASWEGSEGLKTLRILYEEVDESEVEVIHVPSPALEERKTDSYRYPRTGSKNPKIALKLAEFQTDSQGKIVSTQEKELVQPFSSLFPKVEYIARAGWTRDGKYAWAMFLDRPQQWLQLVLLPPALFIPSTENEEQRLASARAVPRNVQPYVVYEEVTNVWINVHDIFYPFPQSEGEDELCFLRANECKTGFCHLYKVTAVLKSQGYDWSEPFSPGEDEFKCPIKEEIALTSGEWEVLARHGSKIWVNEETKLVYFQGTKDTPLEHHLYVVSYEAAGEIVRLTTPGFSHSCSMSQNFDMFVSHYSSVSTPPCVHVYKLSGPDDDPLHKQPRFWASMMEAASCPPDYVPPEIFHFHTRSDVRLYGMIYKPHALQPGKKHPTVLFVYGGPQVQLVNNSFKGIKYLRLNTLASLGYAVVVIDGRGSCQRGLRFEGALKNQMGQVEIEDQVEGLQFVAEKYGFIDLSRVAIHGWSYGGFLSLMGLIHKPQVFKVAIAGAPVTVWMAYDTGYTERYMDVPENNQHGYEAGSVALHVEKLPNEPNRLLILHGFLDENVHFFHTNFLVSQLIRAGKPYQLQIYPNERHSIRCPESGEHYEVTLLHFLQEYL
Chain of Dipeptidyl peptidase 2 (Q9EPB1 whole entry): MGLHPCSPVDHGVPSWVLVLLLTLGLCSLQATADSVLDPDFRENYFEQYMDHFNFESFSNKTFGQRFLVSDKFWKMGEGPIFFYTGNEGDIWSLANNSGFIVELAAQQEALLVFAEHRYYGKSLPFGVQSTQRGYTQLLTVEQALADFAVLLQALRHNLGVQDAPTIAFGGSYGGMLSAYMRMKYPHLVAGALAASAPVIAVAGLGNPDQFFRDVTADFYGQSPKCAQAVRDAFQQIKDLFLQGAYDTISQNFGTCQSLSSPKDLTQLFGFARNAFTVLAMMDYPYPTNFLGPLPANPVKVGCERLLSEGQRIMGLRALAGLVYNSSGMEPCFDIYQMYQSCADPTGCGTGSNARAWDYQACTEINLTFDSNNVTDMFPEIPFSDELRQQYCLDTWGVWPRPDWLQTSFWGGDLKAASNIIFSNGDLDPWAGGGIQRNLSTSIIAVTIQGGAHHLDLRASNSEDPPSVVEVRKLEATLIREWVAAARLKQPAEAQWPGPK

As usually defined, the pIC50 is the IC50 on a negative log10 scale, so that one unit is a factor of ten. Read a low pIC50 as a large IC50. As to `CCCCc1nc(C)c(C(=O)O)c(-c2ccc(C)cc2)c1CN`, the pIC50 at Dipeptidyl peptidase 2 was 4.96.
Consider `Cc1ccc(-c2c(CN)c(CC(C)(C)C)nc(C(C)C)c2C(=O)O)cc1`, for which the pIC50 against Dipeptidyl peptidase 2 is 5.80.
One may read the half-life as the time in which the quantity being followed falls by half. A word on the bioavailability: it is dose-corrected exposure relative to a reference, in per cent. Lower therefore signals poor availability. Usually solubility stands for the dissolved amount per volume that the medium holds. On to `CCc1nc(CC(C)(C)C)c(CN)c(-c2ccc(C)cc2)c1CC(=O)O.O`, for which the half-life in data set [1] is 5.74 h; in data set [4] it was 4.97 h. Also, the bioavailability was determined as 88% in data set [2] and 53.3% in data set [6]. Further, the figures for the remaining at 20 min, 1 µM in data set [3], in data set [5] and in [7] were 100%, 96.8% and 100%, respectively. For the same compound, the pIC50 against Dipeptidyl peptidase 2 and against Dipeptidyl peptidase 8 was less than 4.00 throughout. Further, the Activity result in the data set with Rattus norvegicus is “Dose-dependent effect”. Moreover, the inhibition entry in the data set filed under Canis familiaris was “Active”. For the same compound, the solubility at 2 h in [8] is 930 µg/mL; in [9], more than 1000 µg/mL.
`CCCc1nc(CC(C)(C)C)c(CN)c(-c2ccc(C)cc2)c1C(=O)O`: the pIC50 against Dipeptidyl peptidase 2 is 5.70.
The same measure, in the same setting: then `CCc1nc(CC(C)(C)C)c(CN)c(-c2ccc(C)cc2)c1C(=O)O`, with 5.40; and `Cc1ccc(-c2c(CN)c(CC(C)(C)C)nc(Cc3ccccc3)c2C(=O)O)cc1`, with 6.60.
Compound `Cc1ccc(-c2c(CN)c(CC(C)(C)C)nc(C)c2C(=O)O)cc1` showed a pIC50 against Dipeptidyl peptidase 2 of 5.00.
On the same count and under the same terms, the figure for `Cc1ccc(-c2c(CN)c(CC(C)(C)C)nc(CC(C)C)c2C(=O)O)cc1` is 5.82.
Consider `Cc1ccc(-c2c(CC(=O)O)c(C)nc(CC(C)(C)C)c2CN)cc1`, for which the pIC50 against Dipeptidyl peptidase 9 and against Dipeptidyl peptidase 8 was less than 4.00 each time.
Turning to `Cc1ccc(-c2c(CC(=O)O)c(C)nc(CC(C)C)c2CN)cc1`, the results for the pIC50 against Dipeptidyl peptidase 9, on Dipeptidyl peptidase 2 and at Dipeptidyl peptidase 8 were less than 4.52, 4.30 and less than 4.52, respectively.
For `Cc1ccc(-c2c(CCC(=O)O)c(C)nc(CC(C)C)c2CN)cc1`, the negative logarithm of the IC50 (pIC50) is less than 4.52 against Dipeptidyl peptidase 9, 5.96 on Dipeptidyl peptidase 2 and less than 4.52 against Dipeptidyl peptidase 8.
Consider `Cc1ccc(-c2c(CN)c(CC(C)C)nc(C)c2C(=O)O)cc1`, for which the pIC50 against Dipeptidyl peptidase 2 is 5.25.
